Measured values as given in ChEMBL document CHEMBL1177787, “In vitro and in vivo antimalarial evaluation of semi-synthetic derivatives of gomphostenin” (Bioorg Med Chem Lett, 2010).

What was measured:
Plasmodium falciparum [1] = assay: Antiplasmodial activity against chloroquine-sensitive Plasmodium falciparum MRC2 infected in human erythrocytes after 24 hrs by Giemsa staining; assay type: functional, organism-based; details: MRC2, 24 h
Method in brief: (§1)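 Parasites grown in human B(+) erythrocytes in RPMI-1640 with 25 mM HEPES, 10% human AB(+) serum, 0.2% sodium bicarbonate, 5% CO2. Ring-stage cultures synchronized, parasitemia set to 1–1.5% with fresh RBC. Twofold serial dilutions (ethanol stock, final ethanol ≤0.5%), duplicate wells, 37 °C for 24 h. Giemsa smears: schizonts per 100 asexual parasites; inhibition = (1 − Nt/Nc) × 100; IC50 derived.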

Plasmodium falciparum [2] = assay: Antiplasmodial activity against chloroquine-resistant Plasmodium falciparum RKL9 after 24 hrs by Giemsa staining; assay type: functional, organism-based; details: RKL9, 24 h; method in brief: as §1
Plasmodium berghei [3] = assay: Antimalarial activity against chloroquine-sensitive Plasmodium berghei ANKA infected in Swiss mice (Mus musculus) assessed as parasitaemia at 150 mg/kg, perorally for 4 days measured on day 5; assay type: functional; details: route oral
Method in brief: (§2)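 Four-day suppressive test: Swiss albino mice inoculated i.p. on day 0 with 0.2 ml infected blood carrying about 1 × 10⁷ P. berghei ANKA parasitized RBC. Compounds suspended in saline with 0.5% Tween-80 and given orally from shortly after inoculation, day 0–3. Groups of five mice; the vehicle group was the negative control. Tail-blood thin films were read on day 4 (fifth day), counting parasitized cells per 600 erythrocytes.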

Plasmodium berghei [4] = assay: Antimalarial activity against chloroquine-sensitive Plasmodium berghei ANKA infected in Swiss mice (Mus musculus) assessed as parasitaemia at 100 mg/kg, perorally for 4 days measured on day 5; assay type: functional; details: route oral; method in brief: as §2
Plasmodium berghei [5] = assay: Antimalarial activity against chloroquine-sensitive Plasmodium berghei ANKA infected in Swiss mice (Mus musculus) assessed as parasitaemia at 50 mg/kg, perorally for 4 days measured on day 5; assay type: functional; details: route oral; method in brief: as §2
Plasmodium berghei [6] = assay: Antimalarial activity against chloroquine-sensitive Plasmodium berghei ANKA infected in Swiss mice (Mus musculus) assessed as suppression of parasitaemia at 150 mg/kg, perorally for 4 days measured on day 5 relative to control; assay type: functional; details: route oral; method in brief: as §2
Plasmodium berghei [7] = assay: Antimalarial activity against chloroquine-sensitive Plasmodium berghei ANKA infected in Swiss mice (Mus musculus) assessed as suppression of parasitaemia at 100 mg/kg, perorally for 4 days measured on day 5 relative to control; assay type: functional; details: route oral; method in brief: as §2
Plasmodium berghei [8] = assay: Antimalarial activity against chloroquine-sensitive Plasmodium berghei ANKA infected in Swiss mice (Mus musculus) assessed as suppression of parasitaemia at 50 mg/kg, perorally for 4 days measured on day 5 relative to control; assay type: functional; details: route oral; method in brief: as §2
Plasmodium berghei [9] = assay: Antimalarial activity against chloroquine-sensitive Plasmodium berghei ANKA infected in Swiss mice (Mus musculus) assessed as parasitaemia at 5 mg/kg, perorally for 4 days measured on day 5; assay type: functional; details: route oral; method in brief: as §2
Plasmodium berghei [10] = assay: Antimalarial activity against chloroquine-sensitive Plasmodium berghei ANKA infected in Swiss mice (Mus musculus) assessed as suppression of parasitaemia at 5 mg/kg, perorally for 4 days measured on day 5 relative to control; assay type: functional; details: route oral; method in brief: as §2

Row | SMILES | IC50 (Plasmodium falciparum [1]) [µM] | IC50 (Plasmodium falciparum [2]) [µM] | also measured
1 | COc1ccc(COC(=O)OC[C@@H]2CC[C@]3(C)C(C)=CC(=O)C[C@H]3[C@]2(C)CCC2=CCOC2=O)cc1 | 37.6 | 47.7 | 
2 | CC1=CC(=O)C[C@H]2[C@](C)(CCC3=CCOC3=O)[C@H](COC(=O)C(C)(C)C)CC[C@]12C | 78.5 | 84.9 | 
3 | COC[C@@H]1CC[C@]2(C)C(C)=CC(=O)C[C@H]2[C@]1(C)CCC1=CCOC1=O | 94.4 | 88.9 | 
4 | CC1=CC(=O)C[C@H]2[C@](C)(CCC3=CCOC3=O)[C@H](COCc3ccc(F)cc3)CC[C@]12C | 8.3 | 8.1 | Activity (Plasmodium berghei [3]): 10.3%; Activity (Plasmodium berghei [4]): 22.3%; Activity (Plasmodium berghei [5]): 26.4%; inhibition in vivo at 150 mg/kg (Plasmodium berghei [6]): 69.4%; inhibition in vivo at 100 mg/kg (Plasmodium berghei [7]): 33.2%; inhibition in vivo at 50 mg/kg (Plasmodium berghei [8]): 21.7%
5 | CC1=CC(=O)C[C@H]2[C@](C)(CCC3=CCOC3=O)[C@H](COS(=O)(=O)c3ccc(C)cc3)CC[C@]12C | 26.1 | 45.8 | 
6 | CC1=CC(=O)C[C@H]2[C@](C)(CCC3=CCOC3=O)[C@H](COS(C)(=O)=O)CC[C@]12C | 69.9 | 73.3 | 
7 | CC1=CC(=O)C[C@H]2[C@](C)(CCC3=CCOC3=O)[C@H](COCc3ccc(Cl)cc3)CC[C@]12C | 14 | 18.8 | 
8 | CCN(CC)CCCC(C)Nc1ccnc2cc(Cl)ccc12.O=P(O)(O)O.O=P(O)(O)O (configuration not stated) [CHLOROQUINE PHOSPHATE] |  |  | Activity (Plasmodium berghei [9]): 1.07%; inhibition in vivo at 5 mg/kg (Plasmodium berghei [10]): 96.8%
9 | CC1=CC(=O)C[C@H]2[C@](C)(CCC3=CCOC3=O)[C@H](COC(=O)OCc3ccccc3)CC[C@]12C | 42.2 | 43.9 | 
10 | CC1=CC(=O)C[C@H]2[C@](C)(CCC3=CCOC3=O)[C@H](COCc3ccc(C(F)(F)F)cc3)CC[C@]12C | 4.8 | 4.4 | Activity (Plasmodium berghei [3]): 11.5%; Activity (Plasmodium berghei [4]): 12.4%; Activity (Plasmodium berghei [5]): 17.5%; inhibition in vivo at 150 mg/kg (Plasmodium berghei [6]): 65.9%; inhibition in vivo at 100 mg/kg (Plasmodium berghei [7]): 63.2%; inhibition in vivo at 50 mg/kg (Plasmodium berghei [8]): 48.4%
